Values belong to the compound of their own block, whether it stands above or below them. Activity calls are given as the source filed them. The rule behind the calls is not given here.
Tests used:
K562 [1] = assay: Antiproliferative activity against human K562 cells assessed as cell growth inhibition measured after 48 hrs by CCK8 assay; format: functional, cell-based; details: K562, 48 h
Method in brief: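 Cells were seeded at 3000-20,000 per well and given 3-fold serial dilutions of compound in medium. After 2 days at 37 °C in 5% CO2, CCK-8 reagent was added for 2-4 h and absorbance was read at 450 nm.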

[2] = molecular target: T1, Protein cereblon/Tyrosine-protein kinase ABL1/Breakpoint cluster region protein (Homo sapiens, UniProt P00519+P11274+Q96SW2); assay: PROTAC activity at CRBN/Bcr-Abl in human K562 cells assessed as degrading activity by Western blotting analysis; format: cell-based
Target sequence in this assay (P00519 whole entry): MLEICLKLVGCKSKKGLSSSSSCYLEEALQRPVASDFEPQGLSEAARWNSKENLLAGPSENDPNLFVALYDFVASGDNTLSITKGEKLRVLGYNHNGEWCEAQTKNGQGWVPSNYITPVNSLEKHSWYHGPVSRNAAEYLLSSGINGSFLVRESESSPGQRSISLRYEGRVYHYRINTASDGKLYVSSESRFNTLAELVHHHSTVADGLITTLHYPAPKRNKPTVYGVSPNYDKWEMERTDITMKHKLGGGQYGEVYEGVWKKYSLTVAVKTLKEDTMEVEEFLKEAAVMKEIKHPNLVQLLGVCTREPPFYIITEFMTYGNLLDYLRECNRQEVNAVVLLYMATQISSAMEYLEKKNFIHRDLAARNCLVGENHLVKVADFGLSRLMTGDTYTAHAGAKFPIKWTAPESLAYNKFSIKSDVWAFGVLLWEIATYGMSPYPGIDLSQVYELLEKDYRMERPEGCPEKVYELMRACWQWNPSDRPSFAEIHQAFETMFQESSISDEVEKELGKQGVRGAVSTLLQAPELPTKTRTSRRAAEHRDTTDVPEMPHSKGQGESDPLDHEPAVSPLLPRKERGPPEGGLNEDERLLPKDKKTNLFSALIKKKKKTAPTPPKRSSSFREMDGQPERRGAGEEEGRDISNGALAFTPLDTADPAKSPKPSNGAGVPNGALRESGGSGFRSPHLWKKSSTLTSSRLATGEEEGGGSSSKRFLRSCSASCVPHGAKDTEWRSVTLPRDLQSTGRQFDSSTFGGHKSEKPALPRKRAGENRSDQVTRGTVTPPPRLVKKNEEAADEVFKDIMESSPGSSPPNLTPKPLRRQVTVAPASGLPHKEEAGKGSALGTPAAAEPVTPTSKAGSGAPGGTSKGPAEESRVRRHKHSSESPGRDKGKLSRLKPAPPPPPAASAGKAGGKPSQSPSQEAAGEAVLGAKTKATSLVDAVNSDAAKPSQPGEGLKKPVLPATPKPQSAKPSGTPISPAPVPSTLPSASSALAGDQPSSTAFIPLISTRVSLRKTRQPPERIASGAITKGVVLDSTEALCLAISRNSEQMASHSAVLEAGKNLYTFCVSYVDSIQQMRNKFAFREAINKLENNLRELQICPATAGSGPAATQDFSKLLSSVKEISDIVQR
Target sequence in this assay (P11274 whole entry): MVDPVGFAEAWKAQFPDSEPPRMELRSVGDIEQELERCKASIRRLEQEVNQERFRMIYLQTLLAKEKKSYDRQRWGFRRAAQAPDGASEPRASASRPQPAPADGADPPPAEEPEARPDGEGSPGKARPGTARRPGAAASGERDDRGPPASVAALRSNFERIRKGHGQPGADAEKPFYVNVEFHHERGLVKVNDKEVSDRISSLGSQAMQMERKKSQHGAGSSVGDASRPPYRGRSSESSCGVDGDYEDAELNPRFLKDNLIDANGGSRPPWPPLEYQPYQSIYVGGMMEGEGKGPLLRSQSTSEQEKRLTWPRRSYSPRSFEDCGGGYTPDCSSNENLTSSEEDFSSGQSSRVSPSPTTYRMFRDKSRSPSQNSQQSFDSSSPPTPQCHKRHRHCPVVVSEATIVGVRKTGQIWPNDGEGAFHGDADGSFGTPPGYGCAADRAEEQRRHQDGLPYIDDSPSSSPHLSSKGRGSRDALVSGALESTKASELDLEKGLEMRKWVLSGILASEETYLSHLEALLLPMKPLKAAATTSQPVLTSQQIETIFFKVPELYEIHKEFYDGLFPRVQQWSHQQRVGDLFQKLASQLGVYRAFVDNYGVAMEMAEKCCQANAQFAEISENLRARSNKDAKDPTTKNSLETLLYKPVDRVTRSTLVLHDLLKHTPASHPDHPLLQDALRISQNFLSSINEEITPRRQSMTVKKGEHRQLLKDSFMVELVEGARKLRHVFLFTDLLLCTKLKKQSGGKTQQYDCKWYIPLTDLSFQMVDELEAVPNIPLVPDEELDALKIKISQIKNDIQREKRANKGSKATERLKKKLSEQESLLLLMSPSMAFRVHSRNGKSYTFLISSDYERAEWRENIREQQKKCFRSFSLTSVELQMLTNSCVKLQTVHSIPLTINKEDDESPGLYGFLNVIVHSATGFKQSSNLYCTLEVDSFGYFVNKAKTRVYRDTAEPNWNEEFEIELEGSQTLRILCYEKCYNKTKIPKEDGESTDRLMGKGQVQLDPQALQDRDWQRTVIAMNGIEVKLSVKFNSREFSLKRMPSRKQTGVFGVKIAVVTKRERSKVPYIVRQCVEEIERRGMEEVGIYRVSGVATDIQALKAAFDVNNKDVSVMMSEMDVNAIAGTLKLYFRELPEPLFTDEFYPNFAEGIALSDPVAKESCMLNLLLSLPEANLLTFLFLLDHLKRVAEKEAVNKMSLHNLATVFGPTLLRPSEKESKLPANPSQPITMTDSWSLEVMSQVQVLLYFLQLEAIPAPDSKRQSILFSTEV
Target sequence in this assay (Q96SW2 whole entry): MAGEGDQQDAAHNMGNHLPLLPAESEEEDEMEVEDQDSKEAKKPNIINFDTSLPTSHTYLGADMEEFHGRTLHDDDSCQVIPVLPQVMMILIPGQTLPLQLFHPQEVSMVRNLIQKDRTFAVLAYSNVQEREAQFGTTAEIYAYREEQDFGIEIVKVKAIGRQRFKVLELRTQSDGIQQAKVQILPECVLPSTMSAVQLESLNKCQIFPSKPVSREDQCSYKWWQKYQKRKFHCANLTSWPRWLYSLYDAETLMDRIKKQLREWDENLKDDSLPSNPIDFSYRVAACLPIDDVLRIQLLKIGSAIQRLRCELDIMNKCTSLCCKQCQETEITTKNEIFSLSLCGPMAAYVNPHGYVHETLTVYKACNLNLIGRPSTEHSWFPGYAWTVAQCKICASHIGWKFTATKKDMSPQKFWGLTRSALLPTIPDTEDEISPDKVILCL

[3] = molecular target: T1, Protein cereblon/Tyrosine-protein kinase ABL1/Breakpoint cluster region protein; assay: PROTAC activity at CRBN/Bcr-Abl in human K562 cells assessed as reduction in Bcr-Abl level at 30 nM by Western blotting analysis; format: cell-based; details: time 0-24 hrs
Target sequence in this assay (P00519 whole entry, looked up): as the sequence (P00519 whole entry) above
Target sequence in this assay (P11274 whole entry, looked up): as the sequence (P11274 whole entry) above
Target sequence in this assay (Q96SW2 whole entry, looked up): as the sequence (Q96SW2 whole entry) above

[4] = molecular target: T1, Protein cereblon/Tyrosine-protein kinase ABL1/Breakpoint cluster region protein; assay: PROTAC activity at CRBN/Bcr-Abl in human K562 cells assessed as reduction in CRLK level after 16 hrs by Western blotting analysis; format: cell-based
Target sequence in this assay (P00519 whole entry, looked up): as the sequence (P00519 whole entry) above
Target sequence in this assay (P11274 whole entry, looked up): as the sequence (P11274 whole entry) above
Target sequence in this assay (Q96SW2 whole entry, looked up): as the sequence (Q96SW2 whole entry) above

[5] = Clearance in Wistar rat at 2 mg/kg, iv by LC-MS/MS analysis; format: ADME, organism-based; details: in vivo
Method in brief: (§1)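 Single intravenous dose of 2 mg/kg into the femoral vein of female Wistar rats, given as a solution in NMP/PEG200 (1:9, v/v). Plasma was collected by sublingual vein bleeding at 0.083, 0.25, 0.5, 1, 2, 4, 6, 8, 12 and 24 h from one group of rats (n = 3). Samples were extracted and quantified by LC-MS/MS, LOQ 2.5 ng/mL.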

[6] = Half life in Wistar rat at 2 mg/kg, iv by LC-MS/MS analysis; format: ADME, organism-based; details: in vivo; method in brief: as §1
K562 [7] = assay: Antitumor activity against human K562 cells xenografted in NOD-SCID mouse assessed as tumor growth inhibition at 3 mg/kg, ip administered daily 10 days; format: functional; details: 240 h, time 10 day, read-out: TGI
Method in brief: (§2)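 Mice carried K562-Luc xenografts, with 2 × 10^6 cells inoculated per mouse. Dosing began at a mean tumor volume of about 200 mm3. Drug in DMSO/PEG 400/40% hydroxypropyl-(1:3:6, vol/vol) was given ip once daily for 10 consecutive days at 1, 3 or 10 mg/kg. Calipers were used 2-3 times weekly, with V = L × W²/2, and TGI was calculated at day 10.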

[8] = molecular target: Protein cereblon/Proto-oncogene tyrosine-protein kinase Src (Homo sapiens) (UniProt P12931+Q96SW2); assay: PROTAC activity at CRBN/Src in human K562 cells assessed as Src degrading activity by Western blotting analysis; format: cell-based
Sequence of Protein cereblon/Proto-oncogene tyrosine-protein kinase Src (Homo sapiens) (P12931 whole entry, looked up): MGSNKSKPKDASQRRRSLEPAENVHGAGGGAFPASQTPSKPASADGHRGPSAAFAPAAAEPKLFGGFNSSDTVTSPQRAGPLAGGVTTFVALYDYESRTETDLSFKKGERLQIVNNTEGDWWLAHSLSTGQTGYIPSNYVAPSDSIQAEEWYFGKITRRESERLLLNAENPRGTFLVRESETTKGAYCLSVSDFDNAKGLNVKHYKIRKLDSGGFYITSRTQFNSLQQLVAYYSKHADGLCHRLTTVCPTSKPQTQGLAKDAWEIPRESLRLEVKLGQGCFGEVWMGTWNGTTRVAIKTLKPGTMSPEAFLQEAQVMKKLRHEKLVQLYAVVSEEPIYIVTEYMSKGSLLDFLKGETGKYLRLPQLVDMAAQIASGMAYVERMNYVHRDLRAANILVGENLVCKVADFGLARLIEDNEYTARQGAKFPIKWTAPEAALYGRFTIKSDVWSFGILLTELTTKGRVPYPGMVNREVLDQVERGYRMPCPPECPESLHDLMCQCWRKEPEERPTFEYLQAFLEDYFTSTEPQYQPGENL
Sequence of Protein cereblon/Proto-oncogene tyrosine-protein kinase Src (Homo sapiens) (Q96SW2 whole entry, looked up): as the sequence (Q96SW2 whole entry) above

[9] = Apparent volume of distribution during terminal state in Wistar rat at 2 mg/kg, iv by LC-MS/MS analysis; format: ADME, organism-based; details: in vivo, read-out: Vz; method in brief: as §1
[10] = test system: Protein cereblon/Tyrosine-protein kinase ABL1/Breakpoint cluster region protein (Homo sapiens), P00519+P11274+Q96SW2 [F317L]; assay: PROTAC activity at CRBN/BCR-ABL F317L mutant in human K562 cells assessed as degradation by Western blot analysis relative to control; format: cell-based
Method in brief: (§3)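 Cells plated at 3 × 10^5 cells/mL and exposed to compounds at the indicated concentrations and times. Cells were then harvested, washed in cold PBS and lysed in 1× SDS buffer with protease inhibitor cocktail. Protein was quantified by detergent-compatible Bradford assay, and BCR-ABL was detected by Western blot with a c-ABL antibody.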

[11] = AUC (0 to t) in Wistar rat at 2 mg/kg, iv by LC-MS/MS analysis; format: ADME, organism-based; set-up: dose 2 mg/kg; details: in vivo; method in brief: as §1
K562 [12] = assay: Antitumor activity against human K562 cells xenografted in NOD-SCID mouse assessed as tumor growth inhibition at 1 mg/kg, ip administered daily 10 days; format: functional; details: 240 h, time 10 day, read-out: TGI; method in brief: as §2
[13] = MRT (0 to t) in Wistar rat at 2 mg/kg, iv by LC-MS/MS analysis; format: ADME, organism-based; details: in vivo; method in brief: as §1
[14] = test system: Protein cereblon/Tyrosine-protein kinase ABL1/Breakpoint cluster region protein (Homo sapiens), P00519+P11274+Q96SW2 [V299L]; assay: PROTAC activity at CRBN/BCR-ABL V299L mutant in human K562 cells assessed as degradation by Western blot analysis relative to control; format: cell-based; method in brief: as §3
[15] = test system: Protein cereblon/Tyrosine-protein kinase ABL1/Breakpoint cluster region protein (Homo sapiens), P00519+P11274+Q96SW2 [E255V]; assay: PROTAC activity at CRBN/BCR-ABL E255V mutant in human K562 cells assessed as degradation by Western blot analysis relative to control; format: cell-based; method in brief: as §3
[16] = Toxicity in NOD-SCID mouse xenografted with human K562 cells assessed as reduction in body weight at 100 mg/kg, ip measured on day 10; format: organism-based; details: in vivo
[17] = molecular target: T1, Protein cereblon/Tyrosine-protein kinase ABL1/Breakpoint cluster region protein; assay: PROTAC activity at CRBN/Bcr-Abl in human K562 cells assessed as reduction in Bcr-Abl level at 30 nM preincubated with proteasome inhibitor MG132 for 2 hrs and measured after 8 hrs by Western blotting analysis; format: cell-based
Method in brief: (§4)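 K562 cells were pretreated for 2 h with MG132 ([…] as printed) or MLN4924 ([…] as printed), then exposed to degrader at 30 nM for 8 h. Cells were lysed in 1× SDS buffer with protease inhibitors, and protein was quantified by Bradford assay. BCR-ABL and c-ABL were detected by Western blot.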
Target sequence in this assay (P00519 whole entry, looked up): as the sequence (P00519 whole entry) above
Target sequence in this assay (P11274 whole entry, looked up): as the sequence (P11274 whole entry) above
Target sequence in this assay (Q96SW2 whole entry, looked up): as the sequence (Q96SW2 whole entry) above

[18] = Cmax in Wistar rat at 2 mg/kg, iv by LC-MS/MS analysis; format: ADME, organism-based; set-up: route intravenous, dose 2 mg/kg; details: in vivo; method in brief: as §1
[19] = molecular target: T1, Protein cereblon/Tyrosine-protein kinase ABL1/Breakpoint cluster region protein; assay: PROTAC activity at CRBN/Bcr-Abl in human K562 cells assessed as reduction in Bcr-Abl level at 30 nM preincubated with NEDD8 inhibitor MLN4924 for 2 hrs and measured after 8 hrs by Western blotting analysis; format: cell-based; method in brief: as §4
Target sequence in this assay (P00519 whole entry, looked up): as the sequence (P00519 whole entry) above
Target sequence in this assay (P11274 whole entry, looked up): as the sequence (P11274 whole entry) above
Target sequence in this assay (Q96SW2 whole entry, looked up): as the sequence (Q96SW2 whole entry) above

K562 [20] = assay: Antitumor activity against human K562 cells xenografted in NOD-SCID mouse assessed as tumor growth inhibition at 10 mg/kg, ip administered daily 10 days; format: functional; details: 240 h, time 10 day, read-out: TGI; method in brief: as §2
[21] = Apparent volume of distribution during steady state in Wistar rat at 2 mg/kg, iv by LC-MS/MS analysis; format: ADME, organism-based; details: in vivo, read-out: Vdss; method in brief: as §1
[22] = molecular target: T1, Protein cereblon/Tyrosine-protein kinase ABL1/Breakpoint cluster region protein; assay: PROTAC activity at CRBN/Bcr-Abl in human K562 cells assessed as reduction in STAT5 level after 16 hrs by Western blotting analysis; format: cell-based
Method in brief: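 K562 cells were plated at 3 × 10^5 cells/mL and treated with graded concentrations for 16 h. Lysates in 1× SDS buffer with protease inhibitors were quantified by Bradford assay. Western blots were probed with antibodies against Stat5, phospho-Stat5 (Tyr694) and […], among others.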
Target sequence in this assay (P00519 whole entry, looked up): as the sequence (P00519 whole entry) above
Target sequence in this assay (P11274 whole entry, looked up): as the sequence (P11274 whole entry) above
Target sequence in this assay (Q96SW2 whole entry, looked up): as the sequence (Q96SW2 whole entry) above

[23] = molecular target: Protein cereblon/Platelet-derived growth factor receptor beta (Homo sapiens) (UniProt P09619+Q96SW2); assay: PROTAC activity at CRBN/PDGFRbeta in human K562 cells assessed as PDGFRbeta degrading activity by Western blotting analysis; format: cell-based
[24] = Tmax in Wistar rat at 2 mg/kg, iv by LC-MS/MS analysis; format: ADME, organism-based; details: in vivo; method in brief: as §1
[25] = molecular target: T1, Protein cereblon/Tyrosine-protein kinase ABL1/Breakpoint cluster region protein; assay: PROTAC activity at CRBN/Bcr-Abl in human K562 cells assessed as reduction in C-Abl level at 30 nM preincubated with proteasome inhibitor MG132 for 2 hrs and measured after 8 hrs by Western blotting analysis; format: cell-based; method in brief: as §4
Target sequence in this assay (P00519 whole entry, looked up): as the sequence (P00519 whole entry) above
Target sequence in this assay (P11274 whole entry, looked up): as the sequence (P11274 whole entry) above
Target sequence in this assay (Q96SW2 whole entry, looked up): as the sequence (Q96SW2 whole entry) above

[26] = molecular target: T1, Protein cereblon/Tyrosine-protein kinase ABL1/Breakpoint cluster region protein; assay: PROTAC activity at CRBN/Bcr-Abl in human K562 cells assessed as reduction in C-Abl level at 30 nM preincubated with NEDD8 inhibitor MLN4924 for 2 hrs and measured after 8 hrs by Western blotting analysis; format: cell-based; method in brief: as §4

Compound: Cc1nc(Nc2ncc(C(=O)Nc3c(C)cccc3Cl)s2)cc(N2CCN(CCSc3cccc4c3CN(C3CCC(=O)NC3=O)C4=O)CC2)n1 (centres undefined)
IC50 (K562 [1]): 0.51 nM
DC50 [2]: 2.7 nM

Compound: Cc1nc(Nc2ncc(C(=O)Nc3c(C)cccc3Cl)s2)cc(N2CCN(C(=O)CCOCCOCCOCCNc3cccc4c3C(=O)N(C3CCC(=O)NC3=O)C4=O)CC2)n1 (centres undefined)
IC50 (K562 [1]): 14.8 nM
DC50 [2]: 18.4 nM

Compound: Cc1nc(Nc2ncc(C(=O)Nc3c(C)cccc3Cl)s2)cc(N2CCN(CCSc3cccc4c3C(=O)N(C3CCC(=O)NC3=O)C4=O)CC2)n1 (centres undefined)
inhibition [3]: Active
inhibition [4]: Active
clearance [5]: 35.7 mL/min/kg
half-life [6]: 4.23 h
inhibition in vivo at 3 mg/kg (K562 [7]): 93.8%
Activity [8]: inactive
Vd [9]: 13 L/kg
Activity [10]: Active
IC50 (K562 [1]): 0.49 nM
AUC(0-t) [11]: 926 ng·h/mL
inhibition in vivo at 1 mg/kg (K562 [12]): 78.9%
MRT last [13]: 2 h
Activity [14]: Active
Activity [15]: Active
Activity [16]: Non-Toxic
inhibition [17]: Active
Cmax [18]: 1500 ng/mL
inhibition [19]: Active
inhibition in vivo at 10 mg/kg (K562 [20]): 98.8%
Vd [21]: 5.23 L/kg
DC50 [2]: 0.18 nM
inhibition [22]: Active
Activity [23]: inactive
Tmax [24]: 4.8 min
inhibition [25]: Active
inhibition [26]: Active

Compound: Cc1nc(Nc2ncc(C(=O)Nc3c(C)cccc3Cl)s2)cc(N2CCN(C(=O)CCOCCOCCOCCOCCOCCNc3cccc4c3C(=O)N(C3CCC(=O)NC3=O)C4=O)CC2)n1 (centres undefined)
IC50 (K562 [1]): 31.9 nM
DC50 [2]: 10.8 nM

Compound: Cc1nc(Nc2ncc(C(=O)Nc3c(C)cccc3Cl)s2)cc(N2CCN(C(=O)CCOCCOCCOCCOCCNc3cccc4c3C(=O)N(C3CCC(=O)NC3=O)C4=O)CC2)n1 (centres undefined)
IC50 (K562 [1]): 40.4 nM
DC50 [2]: 26.1 nM

Compound: Cc1nc(Nc2ncc(C(=O)Nc3c(C)cccc3Cl)s2)cc(N2CCN(C(=O)CS(=O)(=O)c3cccc4c3C(=O)N(C3CCC(=O)NC3=O)C4=O)CC2)n1 (centres undefined)
IC50 (K562 [1]): 206 nM
DC50 [2]: 245 nM

Compound: Cc1nc(Nc2ncc(C(=O)Nc3c(C)cccc3Cl)s2)cc(N2CCN(C(=O)CCCNc3cccc4c3C(=O)N(C3CCC(=O)NC3=O)C4=O)CC2)n1 (centres undefined)
IC50 (K562 [1]): 5.5 nM
DC50 [2]: 7.8 nM

Compound: Cc1nc(Nc2ncc(C(=O)Nc3c(C)cccc3Cl)s2)cc(N2CCN(C(=O)CSc3cccc4c3CN(C3CCC(=O)NC3=O)C4=O)CC2)n1 (centres undefined)
IC50 (K562 [1]): 5.7 nM
DC50 [2]: 8.9 nM

Further lines, results first:

IC50 (K562 [1]): 7 nM
DC50 [2]: 11.1 nM
Compound: Cc1nc(Nc2ncc(C(=O)Nc3c(C)cccc3Cl)s2)cc(N2CCN(C(=O)COc3cccc4c3C(=O)N(C3CCC(=O)NC3=O)C4=O)CC2)n1 (centres undefined)

IC50 (K562 [1]): > 10000 nM
Compound: Nc1cccc2c1C(=O)N(C1CCC(=O)NC1=O)C2=O (centres undefined) [POMALIDOMIDE]

IC50 (K562 [1]): > 10000 nM
Compound: Nc1cccc2c1CN(C1CCC(=O)NC1=O)C2=O (centres undefined) [LENALIDOMIDE]

clearance [5]: 24.1 mL/min/kg
half-life [6]: 1.93 h
Vd [9]: 4.02 L/kg
IC50 (K562 [1]): 0.28 nM
AUC(0-t) [11]: 1330 ng·h/mL
MRT last [13]: 1.55 h
Cmax [18]: 1450 ng/mL
Vd [21]: 2.78 L/kg
DC50 [2]: 2.7 nM
Tmax [24]: 4.8 min
Compound: Cc1nc(Nc2ncc(C(=O)Nc3c(C)cccc3Cl)s2)cc(N2CCN(CCCCNc3cccc4c3C(=O)N(C3CCC(=O)NC3=O)C4=O)CC2)n1 (centres undefined)

— ChEMBL document CHEMBL4831495, “Discovery of novel BCR-ABL PROTACs based on the cereblon E3 ligase design, synthesis, and biological evaluation” (Eur J Med Chem, 2021)
